Results from ChEMBL document CHEMBL1139530, “Synthesis and antibacterial properties of novel hydrolyzable cationic amphiphiles. Incorporation of multiple head groups leads to impressive antibacterial activity” (2005).

Assays:
Assay type in all cases: functional
Shigella sonnei = assay: Minimum bactericidal concentration against Shigella sonnei
Procedure, shortened: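 A single S. sonnei colony was grown in LB for 12 h at 37 °C with shaking to 10⁷-10⁸ cells/mL, then exposed in tubes to amphiphile from a sterile-water stock, or water as the control, for 5 h at 37 °C with shaking. Diluted samples were spread on LB agar and incubated 24 h at 37 °C. MBC is the lowest concentration leaving no colonies; the value is the mean of three experiments.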

Escherichia coli = assay: Minimum bactericidal concentration against Escherichia coli
Procedure, shortened: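 E. coli from a freeze-dried ampule was streaked on LB agar (37 °C, 24 h), and a single colony was grown in LB for 10 h at 37 °C with shaking to 10⁸-10⁹ cells/mL. Amphiphile from a sterile-water stock, or water as the control, was incubated 5 h at 37 °C with shaking. Dilutions were spread on LB agar for 24 h at 37 °C. MBC is the lowest concentration with no colonies, averaged over three experiments.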

Enterococcus faecalis = assay: Minimum bactericidal concentration against Enterococcus faecalis
Procedure, shortened: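 Spread-plate MBC in LB broth (pH ≈7). E. faecalis came from a blood agar colony and was grown 12 h at 37 °C with shaking to 10⁷-10⁸ cells/mL. Amphiphile was added from a sterile-water stock, with water as the control, then incubated 5 h at 37 °C with shaking. Dilutions were plated on LB agar for 24 h at 37 °C. MBC is the lowest concentration giving no colonies; the value is the mean of three experiments.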

Staphylococcus aureus = assay: Minimum bactericidal concentration against Staphylococcus aureus
Procedure, shortened: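 S. aureus came from a blood agar colony and was grown in LB for 10 h at 37 °C with shaking to 10⁹-10¹⁰ cells/mL. Cells were exposed 5 h at 37 °C with shaking to amphiphile from a sterile-water stock, with water as the control. Dilutions were plated on LB agar for 24 h at 37 °C. MBC is the lowest concentration giving no colonies, averaged over three separate experiments.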

| Compound | MBC (Shigella sonnei) [µM] | MBC (Escherichia coli) [µM] | MBC (Enterococcus faecalis) [µM] | MBC (Staphylococcus aureus) [µM] |
| --- | --- | --- | --- | --- |
| CCCCCCCCCCCCCCC(COC(=O)C[N+](C)(C)C)(COC(=O)C[N+](C)(C)C)COC(=O)C[N+](C)(C)C | 9.6 | 7.3 | 9 | 11.3 |
| CCCCCCCCCCCCCCCC[n+]1ccccc1 [CETYLPYRIDINIUM BROMIDE] | 12.4 | 10.4 | 16.3 | 15.6 |
| Hexadecyl-trimethyl-ammonium bromide | 18.3 | 16.9 | 18.5 | 18.9 |
| CCCCCCCCCCCCCCC(COC(=O)C[n+]1ccccc1)(COC(=O)C[n+]1ccccc1)COC(=O)C[n+]1ccccc1 | 3.5 | 6.5 | 4.9 | 5.2 |
| CCCCCCCCCCCCCCC(COC(=O)C[N+](C)(C)C)COC(=O)C[N+](C)(C)C | 14.9 | 9.7 | 12 | 15.1 |
| CCCCCCCCCCCCCCCCOC(=O)C[N+](C)(C)C | 33.8 | 20.6 | 22.5 | 24.5 |
| CCCCCCCCCCCCCCC(COC(=O)C[n+]1ccccc1)COC(=O)C[n+]1ccccc1 | 8.9 | 8.2 | 10.4 | 13.9 |
